This note sets out measurements from publication PMC10126818 (RSC Advances, 2023).

The subject of the series is A549 cells. As to the kind of experiment: Cytotoxicity assay. It is filed as cell-based, human. An outline of the steps: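 A549 cells (ATCC) seeded in 96-well plates at 5 × 10^3 cells per mL, grown 24 h. Medium replaced with matched concentrations (up to 160 μg mL−1) of free drug or peptide-nanocage-encapsulated drug (pH 8.09). Nanocages were made by emulsifying drug in chloroform into 1 mM peptide/PBS pH 7.4. After 24 h, CCK-8 added for 3 h; OD 450 nm read. Viability = (ODtest − ODblank)/(ODcontrol − ODblank) × 100%.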

Entries after “also recorded” stand apart in the source; their conditions may differ. Where no end group is shown, it is not given here.

For the compound `CC(=O)O[C@H]1C(=O)[C@@]2(C)[C@H]([C@H](OC(=O)c3ccccc3)[C@]3(O)C[C@H](OC(=O)[C@H](O)[C@@H](NC(=O)c4ccccc4)c4ccccc4)C(C)=C1C3(C)C)[C@]1(OC(C)=O)CO[C@@H]1C[C@@H]2O` [PTX, Paclitaxel, reference compound], the cell survival rate result (160 μg mL^−1, 24 h culture, CCK-8, OD 450 nm) was “approximately 60%”.
On to “GNNQQNYPKKPGNNQQNY [GSLP, GNNQQNY-PKKP-GNNQQNY]”, for which, for the setting “24 h culture, CCK-8”, the “cytotoxicity (in words)” value is reported as “not concentration-dependent toxic; also recorded: do not exhibit cytotoxicity”.
